Assay [1] concerns the target 5-hydroxytryptamine receptor 2A (Rattus norvegicus) (UniProt P14842). The assay can be described thus: Displacement of [3H]ketanserin from Sprague-Dawley rat brain cortex serotonin 5-HT2A receptor at 0.0000001 uM after 15 mins by liquid scintillation counting. On the technique in general: Displacement assays read how much labelled ligand stays bound in the presence of the test substance.

Assay [2] has the same target. As to the kind of experiment: Displacement of [3H]ketanserin from Sprague-Dawley rat brain cortex serotonin 5-HT2A receptor at 0.00001 uM after 15 mins by liquid scintillation counting.
The target is the same in assay [3]. As to the kind of experiment: Displacement of [3H]ketanserin from Sprague-Dawley rat brain cortex serotonin 5-HT2A receptor at 0.001 uM after 15 mins by liquid scintillation counting.
In assay [4] the target is T1, 5-hydroxytryptamine receptor 2C (Rattus norvegicus, UniProt P08909).
T1 sequence (P08909 whole entry): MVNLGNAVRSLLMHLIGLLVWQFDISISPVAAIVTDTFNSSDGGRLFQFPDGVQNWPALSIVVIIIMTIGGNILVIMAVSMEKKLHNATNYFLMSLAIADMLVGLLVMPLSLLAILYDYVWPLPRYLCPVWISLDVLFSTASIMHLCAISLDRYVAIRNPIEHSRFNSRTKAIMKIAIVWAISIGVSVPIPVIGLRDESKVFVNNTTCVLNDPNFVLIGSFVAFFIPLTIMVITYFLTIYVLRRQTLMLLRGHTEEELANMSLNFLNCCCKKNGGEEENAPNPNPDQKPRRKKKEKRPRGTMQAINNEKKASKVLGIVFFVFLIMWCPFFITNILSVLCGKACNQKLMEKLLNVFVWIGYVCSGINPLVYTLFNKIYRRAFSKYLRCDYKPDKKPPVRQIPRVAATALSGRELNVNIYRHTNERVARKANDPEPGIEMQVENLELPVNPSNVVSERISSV
The assay can be described thus: Displacement of [3H]mesulergine from Sprague-Dawley rat brain cortex serotonin 5-HT2C receptor after 15 mins by liquid scintillation counting in presence of 5-HT2A blocker, spiperone. The method, boiled down:
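Male Sprague-Dawley rat frontal cortex membranes (Tris-HCl/EDTA/MgCl2 pH 7.4, ascorbate, pargyline). 100 nM spiperone in all tubes to block 5-HT2A sites. Mianserin defined nonspecific binding. 15 min at 37 °C, PEI-soaked glass fibre filtration. Six compound concentrations in triplicate. Ki by Cheng-Prusoff.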

The target of assay [5] is T2, Adrenergic receptor alpha-2 (Rattus norvegicus, UniProt P22086+P19328+P22909).
T2 sequence (P22086 whole entry): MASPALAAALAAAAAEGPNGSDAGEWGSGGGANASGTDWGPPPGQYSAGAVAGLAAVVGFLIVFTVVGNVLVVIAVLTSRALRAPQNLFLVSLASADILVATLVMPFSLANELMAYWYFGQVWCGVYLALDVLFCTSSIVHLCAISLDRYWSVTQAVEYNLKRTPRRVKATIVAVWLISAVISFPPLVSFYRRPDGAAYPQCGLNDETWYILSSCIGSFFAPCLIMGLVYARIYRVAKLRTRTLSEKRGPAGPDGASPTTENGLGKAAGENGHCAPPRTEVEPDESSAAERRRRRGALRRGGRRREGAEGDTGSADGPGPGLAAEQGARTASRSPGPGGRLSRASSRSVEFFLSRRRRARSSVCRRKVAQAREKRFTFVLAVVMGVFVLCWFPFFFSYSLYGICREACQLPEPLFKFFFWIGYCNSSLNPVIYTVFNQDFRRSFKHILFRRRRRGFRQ
T2 sequence (P19328 whole entry): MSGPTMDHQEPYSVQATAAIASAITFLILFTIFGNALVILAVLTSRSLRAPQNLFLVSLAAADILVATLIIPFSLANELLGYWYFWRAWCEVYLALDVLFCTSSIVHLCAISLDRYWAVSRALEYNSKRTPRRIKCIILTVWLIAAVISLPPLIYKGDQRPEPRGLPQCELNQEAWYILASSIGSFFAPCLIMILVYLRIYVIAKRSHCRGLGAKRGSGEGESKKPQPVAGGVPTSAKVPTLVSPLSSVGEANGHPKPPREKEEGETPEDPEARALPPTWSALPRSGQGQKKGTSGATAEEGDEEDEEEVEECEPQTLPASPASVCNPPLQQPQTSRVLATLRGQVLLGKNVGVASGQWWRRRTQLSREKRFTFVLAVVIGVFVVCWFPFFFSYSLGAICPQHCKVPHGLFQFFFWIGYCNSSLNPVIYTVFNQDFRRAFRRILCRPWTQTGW
T2 sequence (P22909 whole entry): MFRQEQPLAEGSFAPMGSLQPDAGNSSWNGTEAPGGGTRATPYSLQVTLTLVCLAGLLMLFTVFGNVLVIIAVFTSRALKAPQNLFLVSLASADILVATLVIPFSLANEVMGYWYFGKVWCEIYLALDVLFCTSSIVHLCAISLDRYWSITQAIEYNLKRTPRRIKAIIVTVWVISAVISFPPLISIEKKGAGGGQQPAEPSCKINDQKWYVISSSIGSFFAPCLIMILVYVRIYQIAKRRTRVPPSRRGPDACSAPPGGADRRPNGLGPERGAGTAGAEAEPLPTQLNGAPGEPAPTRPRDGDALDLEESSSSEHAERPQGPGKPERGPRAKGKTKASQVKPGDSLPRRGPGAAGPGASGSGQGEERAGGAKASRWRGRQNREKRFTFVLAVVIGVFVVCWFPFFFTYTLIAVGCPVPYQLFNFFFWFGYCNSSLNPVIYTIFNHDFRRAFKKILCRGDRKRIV
As to the kind of experiment: Displacement of [3H]yohimbine from rat brain cortex adrenergic alpha2 receptor after 30 mins by liquid scintillation counting. The method in brief: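 Cortex homogenized in 5 mM Tris-HCl, 5 mM EDTA pH 7.3, spun three times at 50,000 g, resuspended in 50 mM Tris-HCl, 0.5 mM EDTA pH 7.5. [3H]yohimbine 1 nM final, 10 mg fresh tissue, 30 min at 25 °C. Phentolamine defined nonspecific binding. Ki by Cheng-Prusoff.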

A word on the inhibition: it is the drop in the measured response relative to a control, in per cent. In general, Ki refers to the equilibrium dissociation constant of an inhibitor or competing ligand from its target.

Chain of 5-hydroxytryptamine receptor 2A (Rattus norvegicus) (P14842 whole entry): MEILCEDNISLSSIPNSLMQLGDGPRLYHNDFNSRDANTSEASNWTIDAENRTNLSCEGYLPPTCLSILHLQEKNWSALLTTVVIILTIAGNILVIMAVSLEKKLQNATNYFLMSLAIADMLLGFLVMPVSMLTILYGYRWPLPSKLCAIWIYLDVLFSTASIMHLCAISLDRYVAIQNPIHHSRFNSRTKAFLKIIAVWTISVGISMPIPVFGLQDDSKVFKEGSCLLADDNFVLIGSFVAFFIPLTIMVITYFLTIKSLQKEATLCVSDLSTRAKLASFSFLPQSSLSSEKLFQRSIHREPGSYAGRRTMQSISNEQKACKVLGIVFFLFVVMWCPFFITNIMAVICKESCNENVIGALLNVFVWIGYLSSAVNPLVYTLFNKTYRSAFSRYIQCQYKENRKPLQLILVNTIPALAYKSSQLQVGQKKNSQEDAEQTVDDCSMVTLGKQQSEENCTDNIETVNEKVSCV

Regarding `N#C/N=C(\NCCCN1CCN(c2ncccn2)CC1)c1ccccn1`, the inhibition in assay [1] stood at 24.2%; in assay [2], 44.3%; in assay [3] it was 70.4%. For the same molecule, the inhibition constant (Ki) in assay [4] (read-out: Ki) worked out at 22.5 nM.
Take `Cc1cccc(N2CCN(CCCN/C(=N\C#N)c3ccccn3)CC2)c1C`: the figures for the Ki in assay [5] and in assay [4] (read-out: Ki) were 318 nM and 29.7 nM, respectively.
Take `CCOc1ccccc1N1CCN(CCCN/C(=N\C#N)c2ccccn2)CC1`: the Ki in assay [5] is listed as 571 nM; in assay [4], “Not Active”.
For the molecule `N#C/N=C(\NCCCN1CCN(c2cccc(C(F)(F)F)c2)CC1)c1ccccn1`, the figures for the inhibition in assay [1], in assay [2] and in assay [3] were 34.9%, 62.8% and 85.9%, respectively. In addition, the Ki in assay [5] was over 10000 nM; in assay [4] (read-out: Ki) it was 1.81 nM.
For `COc1ccccc1N1CCN(CCCN/C(=N\C#N)c2ccccn2)CC1` the same measures were 21.9%, 65.9%, 95.1%, 245 nM and 1.61 nM.
Regarding `N#C/N=C(\NCCCN1CCN(c2ccccn2)CC1)c1ccccn1`, the Ki in assay [5] and in assay [4] (read-out: Ki) was over 10000 nM each time.
